According to the EternaBench riboswitch data:

Tested on: MS2 coat protein
Experiment: apparent Kd, MS2 coat protein; higher = weaker binding; RNA-MaP array; FMN 200 µM where present
How it was run: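 Designs were transcribed by stalled E. coli RNA polymerase on Illumina sequencing-chip clusters. They were titrated with SNAP-549-labelled MS2 coat protein from 0.7 or 1.5 nM, doubling to 3 µM, in 100 mM Tris-HCl pH 7.5, 80 mM KCl, 4 mM MgCl2, BSA, DTT, yeast tRNA and Tween-20, without and then with constant ligand. The apparent Kd is the median of filtered per-cluster fits after normalisation of green signal to red-channel RNA signal and control-cluster median Fmax.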

[1] = designed as: ON switch for flavin mononucleotide, no ligand
[2] = ligand present: flavin mononucleotide, designed as: ON switch for flavin mononucleotide
[3] = designed as: OFF switch for flavin mononucleotide, no ligand
[4] = ligand present: flavin mononucleotide, designed as: OFF switch for flavin mononucleotide

GGCGAACAGGCUAACAUGAGGAUCACCCAUGUGGACUCAUGGUAGGAUAUCGGGAAGGAGGAAACCGAGAAGGGCCGGUGAGCU
apparent Kd [1]: 67.7 nM
apparent Kd [2]: 26.3 nM

UCCUCACAUGAGGAUCACCCAUGUCAGGAUAUAGGAGAUGGCAGAAAUCCUGCCAUCGCUAGAAGGGACUGGCA
apparent Kd [3]: 43.8 nM
apparent Kd [4]: 154 nM

CUUAUUAAACAAGGAUAUCAUUUGUGUACAAGUUUUACAUGAGGAUCACCCAUGUUAAAUGGUUUUGAGAAGGUGUUUAGAACU
apparent Kd [1]: 58.4 nM
apparent Kd [2]: 31.5 nM

UUGGGUCGGGAGGAUAUUCGGGCCCAAGGGCUUGGAGAAGGCUCGACAUGAGGAUCACCCAUGUAAGUGUACUU
apparent Kd [3]: 26.4 nM
apparent Kd [4]: 73.3 nM

GUCUCAGCUGAGGAUAUUAUCUGGCUCGACCGAUAAGAAGGCAGUACAUGAGGAUCACCCAUGUGGUUCGUUCG
apparent Kd [3]: 37.6 nM
apparent Kd [4]: 84.9 nM

CUACCUUAUGAGAAGGCGGUCAUGAAACAUGAUCGAGGAUAUCAUGUAAACAUGAGGAUCACCCAUGUAUGGGUAUUAUGGUAC
apparent Kd [1]: 170 nM
apparent Kd [2]: 33 nM

UCGUUGUCAGGAUAUCGUGUAUACAACGUUAGUUCUAUGUGCGAGAAGGGACAUGAGGAUCACCCAUGUUACGU
apparent Kd [3]: 69.2 nM
apparent Kd [4]: 213 nM

CGAUAGGACAGAGGAUAUACACAUGAGGAUCACCCAUGUGAUUUCAGCGCGAAAGCGCCAAACAUGUAGAAGGCUGUCCUAUCG
apparent Kd [3]: 25.9 nM
apparent Kd [4]: 10.6 nM

CUCCUACAUGAGGAUCACCCAUGUCAGGAUAUCUCAGUGGCACCUAAAGGCGCCACCCAGAGAAGGGACGUGCA
apparent Kd [3]: 11.6 nM
apparent Kd [4]: 14.8 nM

GCGUACAUAUCAGGAUAUCAUUGAAUGGAUUAACACAGUGAAUACAUGAGGAUCACCCAUGUGCUUGAGAAGGGAUUACAACGC
apparent Kd [3]: 10.9 nM
apparent Kd [4]: 9.4 nM

GCGGAAGGCACAGGAUAUCGUCCUUAGUUGGUACGAGAAGGGUGGCGCUGCCACAUGAGGAUCACCCAUGUGCCUUGACUAUAG
apparent Kd [1]: 245 nM
apparent Kd [2]: 1180 nM

UUAAUCAUGUAGAAGGACGGAUAUUAAGAGUACGUAGGAUAUACAGCAGACAUGAGGAUCACCCAUGUGAACAUGGUACAUAGG
apparent Kd [3]: 180 nM
apparent Kd [4]: 55 nM

UGGUACAUCGGAGGAUAUCAUGUAUAUACAUGAGGAUCACCCAUGUCGUACGAGAGUACGGAGAUUGAGAAGGCCGAUGUACCU
apparent Kd [1]: 39.4 nM
apparent Kd [2]: 15.3 nM

UUUAAGUCAGGAUAUCGUUAAUUUAAUUAUUUAUUUUAAUUCGAGAAGGGACAUGAGGAUCACCCAUGUAAUUU
apparent Kd [3]: 36.1 nM
apparent Kd [4]: 55.9 nM

AAGCGAGGGACAGGAUAUGCGGCGGAACUCGCCGCAGAAGGGUCGACAUGAGGAUCACCCAUGUCCUUACGCUCCAAGUAGAGG
apparent Kd [1]: 181 nM
apparent Kd [2]: 451 nM

GACUUGUAUGAGAAGGGACAUGGACUAGAUGUGACAUGAGGAUCACCCAUGUCAGGAUAUCAAGCGACCCGUAGCCGAUAGGCG
apparent Kd [3]: 10.5 nM
apparent Kd [4]: 46 nM

GGAAAGGACAGAGGAUAUACGUGCUAGAGAUACUAGCAAAAUUUCCUCACAUGAGGAUCACCCAUGUAGAAGGCUGUCCUAUCG
apparent Kd [3]: 16.2 nM
apparent Kd [4]: 394 nM

UUGCCCGCCGGAGGAUAUCUACUCUGUGGUGCACUGCGUUUGCAAUACAUGAGGAUCACCCAUGUAGAGAAGGCCGAGGGCACA
apparent Kd [3]: 318 nM
apparent Kd [4]: 48.3 nM

GGAGCUCCCAUUAACAUGAGGAUCACCCAUGUCAAAAGACAUGAGGAUAUGCUACCUAAUUGGUAGCAGAAGGCAUGGAGCUCC
apparent Kd [1]: 1160 nM
apparent Kd [2]: 81 nM

UGUUGUAUUACAGGAUAUCUAUUAGUUUGAUUUAGAGAAGGGUAUUCACAUGAGGAUCACCCAUGUAUAUACGAGGAAGUUGUG
apparent Kd [1]: 57.8 nM
apparent Kd [2]: 57.9 nM

GGUGUGAGGCAGGAUAUGCUAUAUGUUCGUAAUGCAGAAGGGUCUACAUGAGGAUCACCCAUGUGUGCGGUUGA
apparent Kd [3]: 172 nM
apparent Kd [4]: 413 nM

CUUUCGUGAGGAUAUCAGUAGUAAAAAAAUAAAAUUACUACUGAGAAGGCACAUGAGGAUCACCCAUGUUCCUC
apparent Kd [3]: 21.8 nM
apparent Kd [4]: 143 nM

UUGAGUUAGCAGGAUAUGGGCAGCAGGAUGCUUCCAGAAGGGCUGACAUGAGGAUCACCCAUGUUCCCAUGCUU
apparent Kd [3]: 47.7 nM
apparent Kd [4]: 63.6 nM
